The source of these data is article PMC5889851 (ACS chemical biology, 2018).

For data set [1], the system named is HEK293 cells overexpressing SIRT2. In words: Cellular NAD+ measurement. Type of data set: cell-based, human. The note with it: 40 nM, 6 h, vs control cells. The method, boiled down:
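SIRT2-overexpressing HEK293 cells got 0 or 40 nM NAMPT inhibitor for 6 h, then were harvested, rinsed and resuspended in fresh medium. Pellets were extracted with ice-cold 7% perchloric acid through three vortex (30 s) and ice sonication (5 min) cycles. Extracts were centrifuged 3 min at RT, and supernatant was neutralised to pH 7 with NaOH and phosphate buffer. NAD⁺ was quantified by cycling assay.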

For another data set, the system named is HEK293 cells. In words: Viability testing using trypan blue. Type of data set: cell-based, human. The note with it: 40 nM, 6 h. The essentials: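 HEK293 cells received 0 or 40 nM NAMPT inhibitor for 6 h, then were harvested, rinsed and resuspended in fresh medium. An aliquot of the suspension was scored for viability by trypan blue exclusion.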
Data set [2] addresses T1, SIRT2 in SIRT2 overexpressing HEK293 cells (Homo sapiens, UniProt Q8IXJ6).
T1 sequence (Q8IXJ6 1-389): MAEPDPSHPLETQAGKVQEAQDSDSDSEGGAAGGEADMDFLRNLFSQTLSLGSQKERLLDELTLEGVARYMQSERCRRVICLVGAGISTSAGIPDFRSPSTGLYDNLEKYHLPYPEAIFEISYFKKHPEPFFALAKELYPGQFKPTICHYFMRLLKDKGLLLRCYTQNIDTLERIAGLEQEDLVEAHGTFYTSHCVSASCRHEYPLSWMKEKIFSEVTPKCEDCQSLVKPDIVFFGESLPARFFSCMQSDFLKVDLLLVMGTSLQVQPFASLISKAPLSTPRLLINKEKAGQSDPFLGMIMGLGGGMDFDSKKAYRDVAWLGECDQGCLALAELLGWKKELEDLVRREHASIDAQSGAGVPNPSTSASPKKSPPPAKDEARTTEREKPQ
In words: In situ labeling of SIRT2 with activity-based probe. The format is cell-based. The note with it: cells treated with FK866 6 h, then 10 μM probe 1; compared to control cells. The method, boiled down:
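SIRT2-overexpressing HEK293 cells were treated with or without NAMPT inhibitor for 6 h, rinsed three times, and given fresh medium with 10 μM probe. Live cells were irradiated at 365 nm on ice for 1 h, then harvested and lysed. Lysate was click-conjugated to azide-fluor 545, resolved by SDS-PAGE and scanned for fluorescence. SIRT2 protein level was checked by Western blot.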

Consider `O=C(/C=C/c1cccnc1)NCCCCC1CCN(C(=O)c2ccccc2)CC1` [FK866], for which the “NAD+ depletion” value in data set [1] worked out at 60%. Besides, the loss of viability result with HEK293 cells is on record as “negligible loss of viability”. For the same molecule, the “in situ labeling intensity of SIRT2 by probe 1” value in data set [2] is “decreased labeling intensity”.
